Calls of active or inactive are those of the source. The calls are words filed in the database; no cut-off is given here. Where a SMILES comes first, the peptide text is derived from it. [ ]: non-standard residue; d: D form. The star is where a group is joined. Nva = CCC[C@H](N)C(=O)O; Cbz = O=C(OCc1ccccc1)*
How the values were obtained:
Proteasome [1] = experiment: Inhibition of proteasome in human HEK293T cells stably expressing YFP delSS TCRalpha assessed as reduction in deltaSS TCRalpha-YFP degradation at 10 uM MG132 incubated overnight by Western blot analysis
Proteasome [2] = experiment: Irreversible inhibition of proteasome in human A373 cells co-expressing US11 and HA-tagged MCH class 1 heavy chain H2A assessed as MHC class 1 heavy chain degradation at 20 uM incubated for 1 hr followed by further incubation in drug-free medium in presence of cycloheximide by Western blot analysis
Proteasome [3] = experiment: Inhibition of proteasome in human HEK293T cells based Ubv-GFP cells assessed as increase Ub-v-GFP accumulation at 20 uM after 4 hrs by Western blot analysis
[4] = molecular target: T1, Transitional endoplasmic reticulum ATPase (Homo sapiens, UniProt P55072); experiment: Inhibition of His-tagged p97 (unknown origin) in presence of ATP and PNP by UV-transparent microplate assay; conditions: read-out: Ki(app)
Target sequence in this assay (P55072 whole entry): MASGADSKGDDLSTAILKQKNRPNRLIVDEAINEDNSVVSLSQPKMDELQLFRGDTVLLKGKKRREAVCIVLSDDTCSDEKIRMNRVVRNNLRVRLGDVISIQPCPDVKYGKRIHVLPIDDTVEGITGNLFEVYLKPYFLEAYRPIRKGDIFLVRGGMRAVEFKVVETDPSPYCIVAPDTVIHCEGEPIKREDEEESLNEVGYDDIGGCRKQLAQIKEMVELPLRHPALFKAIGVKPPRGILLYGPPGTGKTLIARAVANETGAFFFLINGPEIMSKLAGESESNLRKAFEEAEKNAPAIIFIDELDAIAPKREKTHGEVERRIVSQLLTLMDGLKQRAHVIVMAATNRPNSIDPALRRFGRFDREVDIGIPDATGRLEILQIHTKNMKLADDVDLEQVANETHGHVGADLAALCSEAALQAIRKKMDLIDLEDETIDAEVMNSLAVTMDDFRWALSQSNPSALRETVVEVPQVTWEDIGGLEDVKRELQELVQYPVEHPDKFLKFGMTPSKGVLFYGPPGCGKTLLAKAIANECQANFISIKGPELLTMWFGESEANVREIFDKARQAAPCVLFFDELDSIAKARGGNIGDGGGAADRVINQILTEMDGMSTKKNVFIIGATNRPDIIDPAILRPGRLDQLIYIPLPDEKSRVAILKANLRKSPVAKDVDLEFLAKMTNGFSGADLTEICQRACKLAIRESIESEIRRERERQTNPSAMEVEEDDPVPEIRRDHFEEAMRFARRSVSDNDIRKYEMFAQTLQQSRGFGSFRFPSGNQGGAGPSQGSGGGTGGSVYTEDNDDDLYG

MIA PaCa-2 = experiment: Antiproliferative activity against human MIAPaCa2 cells; format: functional, cell-based
[5] = molecular target: T1, Transitional endoplasmic reticulum ATPase; experiment: Inhibition of p97 ATPase activity in human HEK293T cells based Ubv-GFP cells assessed as increase Ub-v-GFP accumulation at 2 uM after 4 hrs by Western blot analysis; format: cell-based
In short: (§1)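 Ub-v-GFP reporter cells (HEK293T-based, 3 × 10⁵) seeded on poly-D-lysine-coated wells and grown overnight. Inhibitor added at 2 μM and kept 4 h at 37 °C (scheme A), or removed after 1 h, cells washed once with PBS, then 3 h in drug-free medium (scheme B). Whole-cell Laemmli extracts immunoblotted for Ub-v-GFP, with anti-p97 as loading control.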
Target sequence in this assay (P55072 2-806 limits assumed): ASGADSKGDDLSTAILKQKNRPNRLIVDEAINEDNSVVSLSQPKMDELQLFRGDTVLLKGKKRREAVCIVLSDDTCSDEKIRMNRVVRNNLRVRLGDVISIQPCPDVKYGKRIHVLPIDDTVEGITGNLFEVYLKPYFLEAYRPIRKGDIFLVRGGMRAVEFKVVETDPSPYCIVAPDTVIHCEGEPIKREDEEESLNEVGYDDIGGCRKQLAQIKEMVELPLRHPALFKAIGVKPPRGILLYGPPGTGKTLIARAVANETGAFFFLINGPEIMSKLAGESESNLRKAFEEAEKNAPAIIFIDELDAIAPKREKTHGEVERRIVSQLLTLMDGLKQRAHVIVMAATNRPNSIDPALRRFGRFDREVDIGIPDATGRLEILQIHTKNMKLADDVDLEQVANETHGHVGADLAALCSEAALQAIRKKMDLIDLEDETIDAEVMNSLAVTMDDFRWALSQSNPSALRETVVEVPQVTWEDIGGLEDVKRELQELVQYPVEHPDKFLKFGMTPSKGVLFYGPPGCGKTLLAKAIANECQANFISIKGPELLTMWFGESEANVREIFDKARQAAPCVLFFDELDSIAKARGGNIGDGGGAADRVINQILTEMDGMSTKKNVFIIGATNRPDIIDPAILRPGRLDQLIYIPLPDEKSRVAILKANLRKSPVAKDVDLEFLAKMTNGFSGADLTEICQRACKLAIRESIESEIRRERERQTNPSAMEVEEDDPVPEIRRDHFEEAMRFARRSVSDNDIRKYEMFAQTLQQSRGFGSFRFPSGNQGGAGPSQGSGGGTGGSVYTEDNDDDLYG

[6] = molecular target: T1, Transitional endoplasmic reticulum ATPase; experiment: Irreversible inhibition of p97 ATPase activity in human HEK293T cells based Ubv-GFP cells assessed as increase Ub-v-GFP accumulation at 2 uM incubated for 4 hrs by Western blot analysis; format: cell-based; in short: as §1
Target sequence in this assay (P55072 2-806 limits assumed): as above

[7] = GSH reactivity in PBS buffer assessed as GSH adduct formation at 1 uM after presence of GSH by LC-MS/MS analysis; format: physicochemical
In short: (§2)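 Compound at 1 μM incubated at 37 °C with 5 mM GSH plus a stable internal standard in 0.1 M potassium phosphate, pH 7.4, 10% acetonitrile. Reaction started by GSH addition. GSH conjugate formation checked at the end of incubation.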

[8] = GSH reactivity in PBS buffer assessed as half life at 1 uM after presence of GSH by LC-MS/MS analysis; format: physicochemical; conditions: PBS buffer with GSH; in short: as §2
Proteasome [9] = experiment: Irreversible inhibition of proteasome in human HEK293T cells based Ubv-GFP cells assessed as increase Ub-v-GFP accumulation at 20 uM incubated for 1 hr followed by culturing in drug-free medium for additional 3 hrs by Western blot analysis
Proteasome [10] = experiment: Irreversible inhibition of proteasome in human HEK293T cells based Ubv-GFP cells assessed as increase Ub-v-GFP accumulation at 20 uM after 4 hrs by Western blot analysis
In short: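 Ub-v-GFP reporter cells (HEK293T-based, stably expressing this short-lived proteasome substrate) seeded at 3 × 10⁵ per well on poly-D-lysine, grown overnight, then exposed to MG132 for 4 h at 37 °C. Whole-cell extracts in Laemmli buffer were run on SDS-PAGE and immunoblotted for Ub-v-GFP, with anti-p97 as loading control.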

[11] = molecular target: T1, Transitional endoplasmic reticulum ATPase; experiment: Irreversible inhibition of His-tagged p97 (unknown origin) using PNP as substrate assessed as activity recovered at 780 nM after 2 hrs by dialysis relative to control; set-up: scale not given: the % may be the effect or the level left
Target sequence in this assay (P55072 2-806 limits assumed): as above

[12] = molecular target: T1, Transitional endoplasmic reticulum ATPase; experiment: Irreversible inhibition of p97 in human A373 cells co-expressing US11 and HA-tagged MCH class 1 heavy chain H2A assessed as MHC class 1 heavy chain degradation at 2 uM incubated for 1 hr followed by further incubation in drug-free medium in presence of cycloheximide by Western blot analysis
Target sequence in this assay (P55072 2-806 limits assumed): as above

[13] = molecular target: T1, Transitional endoplasmic reticulum ATPase; experiment: Irreversible inhibition of p97 ATPase activity in human HEK293T cells based Ubv-GFP cells assessed as increase Ub-v-GFP accumulation at 2 uM incubated for 1 hr followed by culturing in drug-free medium for additional 3 hrs by Western blot analysis; format: cell-based; in short: as §1
Target sequence in this assay (P55072 2-806 limits assumed): as above

Proteasome [14] = experiment: Inhibition of proteasome in human HEK293T cells stably expressing YFP delSS TCRalpha assessed as reduction in deltaSS TCRalpha-YFP degradation at 2 uM MG132 incubated overnight by Western blot analysis
[15] = molecular target: T1, Transitional endoplasmic reticulum ATPase; experiment: Inhibition of p97 in human A373 cells co-expressing US11 and HA-tagged MCH class 1 heavy chain H2A assessed as MHC class 1 heavy chain accumulation at 2 uM after 1 hr by Western blot analysis; format: cell-based
Target sequence in this assay (P55072 2-806 limits assumed): as above

Homo sapiens = organism: Homo sapiens; experiment: Irreversible inhibition of His-tagged p97 delta N mutant (unknown origin) using PNP as substrate assessed as activity recovered at 780 nM after 2 hrs by dialysis relative to control; set-up: scale not given: the % may be the effect or the level left
[16] = system: Transitional endoplasmic reticulum ATPase (Homo sapiens), P55072 [UNDEFINED MUTATION]; experiment: Irreversible inhibition of His-tagged p97 C552A mutant (unknown origin) using PNP as substrate assessed as activity recovered at 780 nM after 2 hrs by dialysis relative to control; set-up: scale not given: the % may be the effect or the level left
Sequence of Transitional endoplasmic reticulum ATPase (Homo sapiens), P55072 [UNDEFINED MUTATION] (P55072 whole entry, looked up, stated change not applied): as the sequence (P55072 whole entry) above

[17] = molecular target: T1, Transitional endoplasmic reticulum ATPase; experiment: Noncompetitive inhibition of p97 (unknown origin) using increasing concentration of ATP preincubated for 10 mins followed by ATP addition and measured after 2 hrs by UV-based two-step endpoint assay
[18] = molecular target: T1, Transitional endoplasmic reticulum ATPase; experiment: Reversible inhibition of p97 in human A373 cells co-expressing US11 and HA-tagged MCH class 1 heavy chain H2A assessed as half life for MHC class 1 heavy chain degradation at 2 uM incubated for 1 hr followed by further incubation in drug-free medium in presence of cycloheximide by Western blot analysis; format: cell-based
In short: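 They were then moved to inhibitor-free medium containing cycloheximide (50 μg/mL) and sampled at set time points. Lysates were immunoblotted for heavy chain turnover.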

[19] = molecular target: T1, Transitional endoplasmic reticulum ATPase; experiment: Reversible inhibition of His-tagged p97 (unknown origin) using PNP as substrate assessed as activity recovered at 3200 nM after 2 hrs by dialysis relative to control; set-up: scale not given: the % may be the effect or the level left
[20] = system: Transitional endoplasmic reticulum ATPase (Homo sapiens), P55072 [UNDEFINED MUTATION]; experiment: Reversible inhibition of His-tagged p97 C552A mutant (unknown origin) using PNP as substrate assessed as activity recovered at 3200 nM after 2 hrs by dialysis relative to control; set-up: scale not given: the % may be the effect or the level left

| Ki [4] [nM] | EC50 (MIA PaCa-2) [nM] | inhibition [5] | Compound | also measured |
| --- | --- | --- | --- | --- |
|  |  |  | CC(C)C[C@@H](C=O)NC(=O)[C@H](CC(C)C)NC(=O)[C@H](CC(C)C)NC(=O)OCc1ccccc1 (Cbz-Leu-Leu-Leu-aldehyde) | inhibition (Proteasome [1]): Active; inhibition (Proteasome [2]): Active; inhibition (Proteasome [3]): Active |
| 20.8 | 1010 | Active | CCC(=O)Nc1cccc2c1cc(C)n2-c1nc2c(c(NCc3ccccc3)n1)CCCC2 |  |
| 30.6 | 470 | Active | C#CCNC(=O)c1cccc2c1cc(C)n2-c1nc2c(c(NCc3ccccc3)n1)CCCC2 | inhibition [6]: Active |
| 32.8 | 78.7 |  | C#CC(=O)Nc1cccc2c1cc(C)n2-c1nc2c(c(NCc3ccccc3)n1)COCC2 |  |
| 37.3 | 723 | Active | CC#CCNC(=O)c1cccc2c1cc(C)n2-c1nc2c(c(NCc3ccccc3)n1)CCCC2 | inhibition [6]: Active; Activity [7]: Not Active; half-life at 1 µM [8]: > 24 h |
| 40.8 | 608 |  | CCCNC(=O)c1cccc2c1cc(C)n2-c1nc2c(c(NCc3ccccc3)n1)CCCC2 |  |
|  |  |  | CCC[C@@H](C=O)NC(=O)[C@H](CC(C)C)NC(=O)[C@H](CC(C)C)NC(=O)OCc1ccccc1 (Cbz-Leu-Leu-[Nva]-aldehyde) | inhibition (Proteasome [9]): Active; inhibition (Proteasome [10]): Active |
| 43 | 463 | Active | CCC#CC(=O)Nc1cccc2c1cc(C)n2-c1nc2c(c(NCc3ccccc3)n1)CCCC2 |  |
| 33.2 | 436 | Active | CC#CC(=O)Nc1cccc2c1cc(C)n2-c1nc2c(c(NCc3ccccc3)n1)CCCC2 | Activity [11]: 3%; inhibition [12]: Active; inhibition [6]: Active; inhibition [13]: Active; inhibition (Proteasome [14]): inactive; inhibition [15]: Active; Activity (Homo sapiens): 0%; Activity [16]: 6%; inhibition [17]: Active |
| 26.6 | 880 |  | C=CC(=O)Nc1cccc2c1cc(C)n2-c1nc2c(c(NCc3ccccc3)n1)COCC2 |  |
| 18.6 | 1080 | Active | C#CCNC(=O)c1cccc2c1cc(C)n2-c1nc2c(c(NCc3ccccc3)n1)COCC2 | inhibition [6]: Active |
| 28.6 | 128 | Active | Cc1cc2c(C(N)=O)cccc2n1-c1nc2c(c(NCc3ccccc3)n1)CCCC2 |  |
|  |  |  | Cc1cc(OCc2nnc(SC3CCCC3)n2-c2cccnc2)ccc1-c1ccc(S(C)(=O)=O)cc1 | T1/2 [18]: < 1 h; inhibition (Proteasome [14]): inactive; inhibition [15]: Active |
| 32.3 | 600 |  | CC#CC(=O)Nc1cccc2c1cc(C)n2-c1nc2c(c(NCc3ccccc3)n1)COCC2 |  |
| 42.4 | 524 | Active | CC#CCNC(=O)c1cccc2c1cc(C)n2-c1nc2c(c(NCc3ccccc3)n1)COCC2 | inhibition [6]: Active; Activity [7]: Not Active; half-life at 1 µM [8]: > 24 h |
| 28.1 | 468 | Active | Cc1cc2c(C(=O)NCC#N)cccc2n1-c1nc2c(c(NCc3ccccc3)n1)CCCC2 |  |
| 24.1 | 517 | Active | Cc1cc2c(C(=O)NCCC#N)cccc2n1-c1nc2c(c(NCc3ccccc3)n1)CCCC2 |  |
| 37.9 | 131 |  | C#CC(=O)Nc1cccc2c1cc(C)n2-c1nc2c(c(NCc3ccccc3)n1)CCCC2 |  |
| 26.9 | 1570 | Active | CCCC#CC(=O)Nc1cccc2c1cc(C)n2-c1nc2c(c(NCc3ccccc3)n1)CCCC2 |  |
| 24.5 | 1410 | Active | C#CCCNC(=O)c1cccc2c1cc(C)n2-c1nc2c(c(NCc3ccccc3)n1)CCCC2 |  |
|  |  |  | COc1cccc2c(NCc3ccccc3)nc(-n3c(N)nc4ccccc43)nc12 | Activity [19]: 82%; Activity [20]: 100% |

— ChEMBL document CHEMBL4400565, “Discovery of Irreversible p97 Inhibitors” (J Med Chem, 2019)
